Data on 1 molecule can be found in ChEMBL document CHEMBL4312027, “Synthesis, characterization, and biological activity of a triphenylphosphonium-containing imidazolium salt against select bladder cancer cell lines” (Eur J Med Chem, 2020).

By GI50 is commonly meant the concentration that inhibits growth by half. Low readings indicate more potent growth inhibition, high ones less potent growth inhibition.

Activity calls are given as the source filed them. The calls are words filed in the database; no cut-off is given here.

One series has as its system UACC-62. Description: Growth inhibition of human UACC62 cells assessed as growth percent at 10 uM incubated for 48 hrs by sulforhodamine B assay relative to control. It is filed as functional. Conditions: UACC-62, 48 h, read-out: Activity.
A further series deals with 5637. Description: Growth inhibition of human 5637 cells measured after 1 hr by Celltiter-Glo luminescent cell viability assay. It is filed as functional. The conditions noted are these: Homo sapiens, 5637, 1 h. Put shortly:
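Seeded at 10000 cells/well and grown 24 h, then exposed to 62.5–2000 μM (two-fold steps) or vehicle in growth medium for 1 h. Medium was replaced with normal medium for 24 h before CellTiter-Glo luminescence was read. Survival was expressed relative to vehicle, with quadruplicate wells, and GI50 was calculated.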
For orientation: Cellular ATP, detected with luciferase, serves as a proxy for viable cell number.

The subject of the next series is OVCAR-4. The experiment in a line: Growth inhibition of human OVCAR4 cells assessed as growth percent at 10 uM incubated for 48 hrs by sulforhodamine B assay relative to control. Conditions: OVCAR-4, 48 h, read-out: Activity. It is filed as functional. For orientation: Sulforhodamine B stains cellular protein and so reports cell mass.
Series [1] relates to J82. The experiment in a line: Cell cycle arrest in human J82 cells assessed as increase in cell accumulation at sub-G1 phase at 250 to 500 uM incubated for 1 hr measured after culturing in normal medium for 24 hrs by propidium iodide/RNase staining based FACScan flow cytometry analysis. It is filed as functional. The gist of the method: (§1)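 Seeded at 300,000 cells/well in triplicate per treatment; 24 h later exposed to 250 or 500 μM or vehicle for 1 h. After 24 h in normal media, media plus cells were collected, washed, fixed in cold 70% ethanol (4 °C, 30 min), treated with phosphate citric acid buffer, stained with PI/RNase and gated for sub-G1 by flow cytometry.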

Series [2] relates to J82. Description: Anticlonogenic activity against human J82 cells assessed as decrease in colony formation at 250 to 500 uM incubated for 1 hr measured after culturing in normal medium for 10 days by crystal violet staining assay. It is filed as functional, cell-based. Put shortly:
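Cells seeded at 500/well, treated 24 h later with 250 or 500 μM drug or vehicle for 1 h. Cells were then grown in normal media for 10 days, stained with 0.5% crystal violet in 20% MeOH/water at 4 °C for 5 min, washed, dried and imaged. Run in triplicate.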

Another series concerns SW-620. Description: Growth inhibition of human SW620 cells assessed as growth percent at 10 uM incubated for 48 hrs by sulforhodamine B assay relative to control. It is filed as functional. Conditions: SW-620, 48 h, read-out: Activity.
In the next series the test system is MCF7. Description: Growth inhibition of human MCF7 cells assessed as growth percent at 10 uM incubated for 48 hrs by sulforhodamine B assay relative to control. Conditions: MCF7, 48 h, read-out: Activity. The series is classed as functional.
The subject of series [3] is RT-112. The experiment in a line: Growth inhibition of human RT112 cells at 500 uM by Celltiter-Glo luminescent cell viability assay. It is filed as functional, cell-based. The conditions noted are these: TDE = time-dependent effect. The gist of the method: (§2)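 Cells seeded 10000/well, 24 h, then exposed in ATCC-recommended medium to 62.5–2000 μM (two-fold steps) or vehicle for the set time (5–60 min), then normal medium. After 24 h, plates equilibrated 30 min at room temperature, CellTiter-Glo added, 2 min at room temperature, luminescence read. Survival relative to vehicle control; quadruplicate.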

The next series deals with HL-60(TB). The experiment in a line: Growth inhibition of human HL-60(TB) cells assessed as growth percent at 10 uM incubated for 48 hrs by sulforhodamine B assay relative to control. The series is classed as functional. Conditions: HL-60, 48 h, read-out: Activity.
The subject of another series is EKVX. The experiment in a line: Growth inhibition of human EKVX cells assessed as growth percent at 10 uM incubated for 48 hrs by sulforhodamine B assay relative to control. The series is classed as functional. The conditions noted are these: read-out: Activity.
The subject of another series is HOP-92. Description: Growth inhibition of human HOP92 cells assessed as growth percent at 10 uM incubated for 48 hrs by sulforhodamine B assay relative to control. It is filed as functional. The conditions noted are these: HOP-92, 48 h, read-out: Activity.
The next series relates to Mus musculus. Description: Antitumor activity against anesthetized BBN-induced bladder tumor mouse model assessed as increase in cleaved caspase 3 level in necrotic region at 1500 uM administered via intravesical instillation treated for 1 hr administered as 2 doses at 24 hrs interval and measured at 24 hrs after final treatment by hematoxylin and eosin staining based immunohistochemical analysis. It is filed as functional, organism-based.

The next series deals with SN12C. The experiment in a line: Growth inhibition of human SN12C cells assessed as growth percent at 10 uM incubated for 48 hrs by sulforhodamine B assay relative to control. The series is classed as functional. The conditions noted are these: read-out: Activity.
The next series has as its system CAKI-1. The experiment in a line: Growth inhibition of human Caki1 cells assessed as growth percent at 10 uM incubated for 48 hrs by sulforhodamine B assay relative to control. The conditions noted are these: CAKI-1, 48 h, read-out: Activity. It is filed as functional.
Series [4] in a line: Toxicity in anesthetized female mouse model assessed as fibrosis at 750 to 1500 uM administered via intravesical instillation after bladder evacuation treated for 1 hr followed by repetition of the treatment after 24 hrs and measured at 24 hrs after final treatment. Conditions: in vivo, other. The gist of the method: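 Female mice anesthetized, 1–3% isoflurane. Bladder evacuated, then 100 μL of 750 or 1500 μM in 10% DMSO/PBS (or vehicle) instilled by 24G angiocatheter. Catheter left in place for a 1 h dwell. Repeated after 24 h; mice sacrificed 24 h after final dose. Bladder histology read for urothelial height and layers.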

The test system of the next series is MDA-MB-231. Description: Growth inhibition of human MDA-MB-231 cells assessed as growth percent at 10 uM incubated for 48 hrs by sulforhodamine B assay relative to control. It is filed as functional. The conditions noted are these: MDA-MB-231, 48 h, read-out: Activity.
The next series has as its system UMUC3. Description: Growth inhibition of human UM-UC-3 cells measured after 1 hr by Celltiter-Glo luminescent cell viability assay. The series is classed as functional. Conditions: UMUC3, 1 h. Put shortly:
as §2

The test system of the next series is K562. The experiment in a line: Growth inhibition of human K562 cells assessed as growth percent at 10 uM incubated for 48 hrs by sulforhodamine B assay relative to control. The series is classed as functional. The conditions noted are these: K562, 48 h, read-out: Activity.
The next series has as its system NCI-H23. Description: Growth inhibition of human NCI-H23 cells assessed as growth percent at 10 uM incubated for 48 hrs by sulforhodamine B assay relative to control. It is filed as functional. The conditions noted are these: NCI-H23, 48 h, read-out: Activity.
A further series has as its system OVCAR-3. Description: Growth inhibition of human OVCAR3 cells assessed as growth percent at 10 uM incubated for 48 hrs by sulforhodamine B assay relative to control. The conditions noted are these: OVCAR-3, 48 h, read-out: Activity. The series is classed as functional.
The test system of another series is SF-539. The experiment in a line: Growth inhibition of human SF539 cells assessed as growth percent at 10 uM incubated for 48 hrs by sulforhodamine B assay relative to control. The conditions noted are these: SF-539, 48 h, read-out: Activity. The series is classed as functional.
The next series concerns TK-10. The experiment in a line: Growth inhibition of human TK10 cells assessed as growth percent at 10 uM incubated for 48 hrs by sulforhodamine B assay relative to control. The series is classed as functional. Conditions: TK-10, 48 h, read-out: Activity.
Series [5] concerns RT-112. The experiment in a line: Cell cycle arrest in human RT112 cells assessed as increase in cell accumulation at sub-G1 phase at 250 uM incubated for 1 hr measured after culturing in normal medium for 24 hrs by propidium iodide/RNase staining based FACScan flow cytometry analysis. It is filed as functional. Put shortly:
as §1
A general note: Flow cytometry measures light scatter and fluorescence of single cells or particles in a stream.

For `[Br-].[Br-].c1ccc([P+](CCCc2n(Cc3ccc4ccccc4c3)c3ccccc3[n+]2Cc2ccc3ccccc3c2)(c2ccccc2)c2ccccc2)cc1`, the growth at 10 µM with UACC-62 was determined as 37.8%; with OVCAR-4, 74.4%; in the series with SW-620, 35.2%; in the series with MCF7, 73.9%; in the series on HL-60(TB) it was 22.6%; in the series on EKVX it was 59.4%. Further, the growth at 10 µM came out at 46.3% in the series with HOP-92; 55% with SN12C; 79.9% in the series with CAKI-1; 51% in the series with MDA-MB-231; 23.7% with K562; 44% in the series with NCI-H23. The values for the growth at 10 µM with OVCAR-3, in the series on SF-539 and in the series with TK-10 were 75.8%, 36.8% and 89.2%, respectively. In addition, the GI50 came to 200 µM with 5637 and 80 µM with UMUC3. Further, the outcome with J82 [1], in the series on Mus musculus and in the series on RT-112 [5] was Active. Besides, the inhibition result in the series on J82 [2] was “Active”. The “growth inhibition (GI)” value in the series on RT-112 [3] was “Tde”. Further, the Activity result in series [4] is “Non-Toxic”.
